Data on five compounds can be found in ChEMBL document CHEMBL4665627 (Eur J Med Chem, 2019).

Values after ≈ are worked out from the molar mass of the structure shown. Active and inactive are the calls of the source. The calls are words filed in the database; no cut-off is given here.

Experiment [1] has as its system Pseudomonas aeruginosa. As to the kind of experiment: Antibacterial activity against Pseudomonas aeruginosa ATCC 27853 assessed as inhibition of bacterial growth after 24 hrs by CLSI protocol based two fold serial dilution method. Format: functional. The method in brief:
(§1)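 Two-fold serial broth dilution in 96-well plates following CLSI; MIC (mM) taken as the lowest concentration giving complete growth inhibition; MIC values from three independent experiments.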

The test system of experiment [2] is Staphylococcus aureus. The experiment in a line: Antibacterial activity against methicillin-resistant Staphylococcus aureus N315 assessed as inhibition of bacterial growth after 24 hrs by CLSI protocol based two fold serial dilution method. Format: functional.
The test system of experiment [3] is Escherichia coli. The experiment in a line: Antibacterial activity against Escherichia coli assessed as inhibition of bacterial growth after 24 hrs by CLSI protocol based two fold serial dilution method. It counts as functional. An outline of the steps:
as §1

Experiment [4] deals with Klebsiella pneumoniae. As to the kind of experiment: Antibacterial activity against Klebsiella pneumoniae measured every 24 hrs after several passages by serial dilution method. It counts as functional, organism-based.
Experiment [5] deals with Staphylococcus aureus. The experiment in a line: Antibacterial activity against Staphylococcus aureus ATCC 29213 assessed as inhibition of bacterial growth after 24 hrs by CLSI protocol based two fold serial dilution method. It counts as functional.
Experiment [6] concerns Staphylococcus aureus. As to the kind of experiment: Antibacterial activity against Staphylococcus aureus assessed as inhibition of bacterial growth after 24 hrs by CLSI protocol based two fold serial dilution method. Format: functional. The method in brief: as §1
In experiment [7] the test system is Pseudomonas aeruginosa. The experiment in a line: Antibacterial activity against Pseudomonas aeruginosa assessed as inhibition of bacterial growth after 24 hrs by CLSI protocol based two fold serial dilution method. It counts as functional. The method in brief: as §1
In experiment [8] the test system is Klebsiella pneumoniae. As to the kind of experiment: Antibacterial activity against Klebsiella pneumoniae assessed as inhibition of bacterial growth after 24 hrs by CLSI protocol based two fold serial dilution method. Format: functional. The method in brief:
as §1

The test system of the next experiment is Enterococcus faecalis. As to the kind of experiment: Antibacterial activity against Enterococcus faecalis assessed as inhibition of bacterial growth after 24 hrs by CLSI protocol based two fold serial dilution method. It counts as functional. An outline of the steps:
as §1

Experiment [9] has as its system Escherichia coli. As to the kind of experiment: Antibacterial activity against Escherichia coli ATCC 25922 assessed as inhibition of bacterial growth after 24 hrs by CLSI protocol based two fold serial dilution method. It counts as functional. An outline of the steps: as §1
For experiment [10], the system named is Staphylococcus aureus. As to the kind of experiment: Antibacterial activity against Staphylococcus aureus ATCC 25923 assessed as inhibition of bacterial growth after 24 hrs by CLSI protocol based two fold serial dilution method. It counts as functional. The method in brief:
as §1

For another experiment, the system named is Acinetobacter baumannii. As to the kind of experiment: Antibacterial activity against Acinetobacter baumannii assessed as inhibition of bacterial growth after 24 hrs by CLSI protocol based two fold serial dilution method. Format: functional. The method in brief:
as §1

The next experiment has as its system Candida parapsilosis. As to the kind of experiment: Antifungal activity against Candida parapsilosis ATCC 22019 assessed as inhibition of fungal growth after 24 hrs by CLSI protocol based two fold serial dilution method. The following applies: Lodderomyces parapsilosis. Format: functional. The method in brief:
as §1

In the next experiment the test system is Candida tropicalis. The experiment in a line: Antifungal activity against Candida tropicalis assessed as inhibition of fungal growth after 24 hrs by CLSI protocol based two fold serial dilution method. Format: functional. The method in brief:
as §1

Another experiment deals with Aspergillus fumigatus. The experiment in a line: Antifungal activity against Aspergillus fumigatus assessed as inhibition of fungal growth after 24 hrs by CLSI protocol based two fold serial dilution method. It counts as functional. The method in brief:
as §1

The subject of experiment [11] is Candida albicans. As to the kind of experiment: Antifungal activity against Candida albicans ATCC 90023 assessed as inhibition of fungal growth after 24 hrs by CLSI protocol based two fold serial dilution method. It counts as functional. The method in brief:
as §1

Experiment [12] concerns Candida albicans. As to the kind of experiment: Antifungal activity against Candida albicans assessed as inhibition of fungal growth after 24 hrs by CLSI protocol based two fold serial dilution method. Format: functional. The method in brief: as §1
The subject of a further experiment is Saccharomyces cerevisiae. The experiment in a line: Inhibition of Saccharomyces cerevisiae CGMCC 2.145 chitin synthase at 300 ug/ml using GlcNAc and UDP-GlcNAc as substrate incubated for 60 mins by microplate reader analysis relative to control. The following applies: dose 300.0 µg/ml. An outline of the steps: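 Chitin synthase inhibition ratio measured at 300 µg/mL test compound, relative to untreated control.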

Experiment [13] deals with Staphylococcus aureus. As to the kind of experiment: Antibacterial activity against methicillin-resistant Staphylococcus aureus assessed as bacterial growth inhibition in presence of 2-(4-(3-(2-aminothiazol-4-yl)-1-ethyl-6-fluoro-4-oxo-1,4-dihydroquinolin-7-yl)piperazin-1-yl)acetonitrile by CLSI protocol based two fold serial dilution method. Format: functional. An outline of the steps: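 Checkerboard-type pairing, with each agent tested alone and combined by CLSI two-fold serial dilution. MICs are from three independent experiments. FIC index = (MIC of A combined/MIC of A alone) + (MIC of B combined/MIC of B alone). An index ≤1 is read as synergistic and 1–2 as additive.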

Experiment [14] has as its system Klebsiella pneumoniae. As to the kind of experiment: Potentiation of 2-(4-(3-(2-aminothiazol-4-yl)-1-ethyl-6-fluoro-4-oxo-1,4-dihydroquinolin-7-yl)piperazin-1-yl)acetonitrile-induced antibacterial activity against Klebsiella pneumoniae assessed as fold reduction in 2-(4-(3-(2-aminothiazol-4-yl)-1-ethyl-6-fluoro-4-oxo-1,4-dihydroquinolin-7-yl)piperazin-1-yl)acetonitrile MIC by CLSI protocol based two fold serial dilution method. Format: functional.

The test system of experiment [15] is Staphylococcus aureus. The experiment in a line: Antibacterial activity against Staphylococcus aureus assessed as bacterial growth inhibition in presence of 2-(4-(3-(2-aminothiazol-4-yl)-1-ethyl-6-fluoro-4-oxo-1,4-dihydroquinolin-7-yl)piperazin-1-yl)acetonitrile by CLSI protocol based two fold serial dilution method. It counts as functional.
The test system of experiment [16] is Klebsiella pneumoniae. As to the kind of experiment: Antibacterial activity against Klebsiella pneumoniae assessed as bacterial growth inhibition in presence of 2-(4-(3-(2-aminothiazol-4-yl)-1-ethyl-6-fluoro-4-oxo-1,4-dihydroquinolin-7-yl)piperazin-1-yl)acetonitrile by CLSI protocol based two fold serial dilution method. It counts as functional. An outline of the steps:
as §1

Experiment [17] relates to Escherichia coli. The experiment in a line: Antibacterial activity against Escherichia coli assessed as bacterial growth inhibition in presence of 2-(4-(3-(2-aminothiazol-4-yl)-1-ethyl-6-fluoro-4-oxo-1,4-dihydroquinolin-7-yl)piperazin-1-yl)acetonitrile by CLSI protocol based two fold serial dilution method. Format: functional. The method in brief:
as §1

Consider `CCn1cc(C(=O)O)c(=O)c2cc(F)c(N3CCNCC3)cc21` [NORFLOXACIN], for which the MIC in the experiment on Pseudomonas aeruginosa [1] came out at 2 µM (≈ 0.639 µg/mL); with Staphylococcus aureus [2], 25 µM (≈ 7.98 µg/mL); with Escherichia coli [3], 50 µM (≈ 16 µg/mL); in the experiment on Staphylococcus aureus [5], 6 µM (≈ 1.92 µg/mL); with Staphylococcus aureus [6], 2 µM (≈ 0.639 µg/mL); in the experiment with Pseudomonas aeruginosa [7], 6 µM (≈ 1.92 µg/mL). Further, the MIC in the experiment with Klebsiella pneumoniae [8] came to 13 µM (≈ 4.15 µg/mL); in the experiment with Enterococcus faecalis it was 13 µM (≈ 4.15 µg/mL); with Escherichia coli [9] it was 25 µM (≈ 7.98 µg/mL); in the experiment with Staphylococcus aureus [10] it was 3 µM (≈ 0.958 µg/mL); in the experiment on Acinetobacter baumannii, 25 µM (≈ 7.98 µg/mL). Moreover, the result with Klebsiella pneumoniae [4] was inactive.

On to `CCn1cc(-c2csc(N)n2)c(=O)c2cc(F)c(N3CCN(CCO)CC3)cc21`, for which the MIC is 77 µM (≈ 32.1 µg/mL) in the experiment with Candida parapsilosis; 38 µM (≈ 15.9 µg/mL) in the experiment on Pseudomonas aeruginosa [1]; 153 µM (≈ 63.9 µg/mL) with Staphylococcus aureus [2]; 153 µM (≈ 63.9 µg/mL) in the experiment on Escherichia coli [3]; 153 µM (≈ 63.9 µg/mL) in the experiment on Staphylococcus aureus [5]; 153 µM (≈ 63.9 µg/mL) in the experiment on Candida tropicalis. Moreover, the MIC in the experiment on Staphylococcus aureus [6] came to 153 µM (≈ 63.9 µg/mL); in the experiment on Pseudomonas aeruginosa [7], 77 µM (≈ 32.1 µg/mL); with Aspergillus fumigatus it was 153 µM (≈ 63.9 µg/mL); in the experiment with Candida albicans [11] it was 153 µM (≈ 63.9 µg/mL); with Klebsiella pneumoniae [8], 19 µM (≈ 7.93 µg/mL); with Candida albicans [12], 153 µM (≈ 63.9 µg/mL). The MIC in the experiment on Enterococcus faecalis worked out at 38 µM (≈ 15.9 µg/mL); with Escherichia coli [9], 153 µM (≈ 63.9 µg/mL); in the experiment on Staphylococcus aureus [10], 77 µM (≈ 32.1 µg/mL); with Acinetobacter baumannii, 153 µM (≈ 63.9 µg/mL). For the same compound, in the experiment on Saccharomyces cerevisiae, the inhibition was 48.3%.

For the compound `CCn1cc(-c2csc(N)n2)c(=O)c2cc(F)c(N3CCN(CC(C)=O)CC3)cc21`, the MIC in the experiment with Candida parapsilosis is 298 µM (≈ 128 µg/mL); in the experiment on Pseudomonas aeruginosa [1], 149 µM (≈ 64 µg/mL); in the experiment on Staphylococcus aureus [2] it was 298 µM (≈ 128 µg/mL); with Escherichia coli [3] it was 597 µM (≈ 256 µg/mL); in the experiment on Staphylococcus aureus [5] it was 298 µM (≈ 128 µg/mL); in the experiment with Candida tropicalis it was 298 µM (≈ 128 µg/mL). For the same compound, the MIC with Staphylococcus aureus [6] worked out at 37 µM (≈ 15.9 µg/mL); with Pseudomonas aeruginosa [7], 597 µM (≈ 256 µg/mL); with Aspergillus fumigatus it was 597 µM (≈ 256 µg/mL); in the experiment on Candida albicans [11], 37 µM (≈ 15.9 µg/mL); in the experiment on Klebsiella pneumoniae [8], 37 µM (≈ 15.9 µg/mL); in the experiment on Candida albicans [12], 597 µM (≈ 256 µg/mL). In addition, the MIC stood at 149 µM (≈ 64 µg/mL) in the experiment on Enterococcus faecalis, 298 µM (≈ 128 µg/mL) in the experiment with Escherichia coli [9], 19 µM (≈ 8.16 µg/mL) in the experiment with Staphylococcus aureus [10] and 298 µM (≈ 128 µg/mL) in the experiment on Acinetobacter baumannii.

Consider `CC(=O)OCC1=C(C(=O)O)N2C(=O)[C@@H](NC(=O)CS/C(=N/C(C)C)NC(C)C)[C@H]2SC1`, for which the MIC stood at 4 µM (≈ 1.89 µg/mL) in the experiment on Staphylococcus aureus [2]; 17 µM (≈ 8.03 µg/mL) with Escherichia coli [3]; 2 µM with Staphylococcus aureus [13]; 34 µM (≈ 16.1 µg/mL) in the experiment on Staphylococcus aureus [6]; 4 µM in the experiment on Staphylococcus aureus [15]; 4 µM (≈ 1.89 µg/mL) with Klebsiella pneumoniae [8]. Also, the MIC stood at 2 µM in the experiment on Klebsiella pneumoniae [16] and 8 µM in the experiment on Escherichia coli [17]. The “fold change (FC)” value with Klebsiella pneumoniae [14] is listed as 5.

In the case of `CCn1cc(-c2csc(N)n2)c(=O)c2cc(F)c(N3CCN(C=O)CC3)cc21`, the MIC with Candida parapsilosis is 160 µM (≈ 64.2 µg/mL); with Pseudomonas aeruginosa [1], 80 µM (≈ 32.1 µg/mL); in the experiment on Staphylococcus aureus [2], 638 µM (≈ 256 µg/mL); in the experiment with Escherichia coli [3], 638 µM (≈ 256 µg/mL); in the experiment with Staphylococcus aureus [5] it was 638 µM (≈ 256 µg/mL); in the experiment on Candida tropicalis, 638 µM (≈ 256 µg/mL). In addition, the MIC stood at 638 µM (≈ 256 µg/mL) in the experiment on Staphylococcus aureus [6]; 638 µM (≈ 256 µg/mL) with Pseudomonas aeruginosa [7]; 638 µM (≈ 256 µg/mL) in the experiment with Aspergillus fumigatus; 166 µM (≈ 66.6 µg/mL) with Candida albicans [11]; 319 µM (≈ 128 µg/mL) with Klebsiella pneumoniae [8]; 160 µM (≈ 64.2 µg/mL) in the experiment with Candida albicans [12]. The MIC in the experiment with Enterococcus faecalis is 319 µM (≈ 128 µg/mL); with Escherichia coli [9] it was 160 µM (≈ 64.2 µg/mL); in the experiment with Staphylococcus aureus [10] it was 160 µM (≈ 64.2 µg/mL); in the experiment with Acinetobacter baumannii it was 319 µM (≈ 128 µg/mL).
